Rows were chosen to be rich in hits. Some 1.2% of all compounds tested hit in one or more screens of this group.
Tn6 DDE FP = inhibitors of Tn6 peptide binding to human fibrin DD(E); Fibrin DD(E) TRITC-Tn6 fluorescence polarization displacement; inhibition, % at 8.3 µM; hit rate 0.21% among 370,000; P02675;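 active = inhibition above a per-campaign cutoff: mean of compounds within control limits plus 3 SD, cut at about 15% in these data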;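 also: 0% = median of all compound wells on the plate and 100% = blocking peptide control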
Target sequence (P02675 whole entry, looked up): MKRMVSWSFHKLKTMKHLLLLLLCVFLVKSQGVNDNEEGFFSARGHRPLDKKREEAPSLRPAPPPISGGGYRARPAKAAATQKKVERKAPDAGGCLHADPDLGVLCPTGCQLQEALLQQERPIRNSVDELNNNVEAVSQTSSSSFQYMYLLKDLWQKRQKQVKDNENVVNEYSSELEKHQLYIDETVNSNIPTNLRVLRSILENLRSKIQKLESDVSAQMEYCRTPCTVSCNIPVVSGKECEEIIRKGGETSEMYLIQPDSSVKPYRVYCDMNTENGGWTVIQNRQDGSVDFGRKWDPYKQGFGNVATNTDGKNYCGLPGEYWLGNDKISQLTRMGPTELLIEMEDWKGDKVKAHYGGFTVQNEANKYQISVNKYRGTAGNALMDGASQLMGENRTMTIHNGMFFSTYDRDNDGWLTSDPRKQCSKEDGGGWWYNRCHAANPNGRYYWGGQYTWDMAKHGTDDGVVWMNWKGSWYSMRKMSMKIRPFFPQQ
CRFR2-BP antag = antagonists of CRF-binding protein/CRF-R2 receptor complex; hit rate 0.59% among 350,000; HEK293 CRF-R2/CRF-BP, CRF-induced calcium fluorescence; inhibition, % at 11.8 µM;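 active = inhibition of the ligand-induced calcium signal above about 50% at the single tested concentration, limit read from the data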
DDE Tn7 FP inh = inhibitors of Tn7 peptide binding to human fibrin DD(E). hit rate 0.13% among 370,000. inhibition, % at 8.3 µM. FP displacement of FITC-Tn7 peptide from fibrin DD(E); 0% = median of compound wells per plate;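 active = inhibition above the mean of compounds falling within the control limits plus 3 SD of them, cut at about 14% in these data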;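 also: 0% = plate median of compound wells and 100% = 10 µM Aha-Tn7 peptide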
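Assay system: human fibrin DD(E). Input: DD(E) 2 µM final. Medium: Tris buffer with calcium and detergent, pH 7.8. Compound dosing: single point at 8.3 µM. Timing: 10 min plus 3 h, room temperature. Technique: fluorescence polarization of the labelled Tn7 tracer. Read-out: percent inhibition. Replicates: singlicate testing.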
CRFR2-BP ag = agonists of human CRF-binding protein/CRF-R2 receptor complex | activation, % at 13.2 µM | hit rate 0.46% among 350,000 | HEK293 CRF-R2/CRF-BP, calcium dye fluorescence (FLIPR); percent of saturating CRF peptide response;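 active = activation of at least 50%, plus an integration ratio under a set limit after plate pattern correction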;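 also: plate controls were neutral control wells without compound for no effect and CRF at EC100 for full effect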
* = called active by the depositor; nt = no result shown.

SMILES	Tn6 DDE FP	CRFR2-BP antag	DDE Tn7 FP inh	CRFR2-BP ag
CCC1Sc2ccc(S(=O)(=O)CCC(=O)NC3CCCCCC3)cc2NC1=O (stereo not drawn)	5	-40	4	0
COc1ccc(-n2c(COc3ccc(C)cc3)nnc2SCC(=O)c2ccc(-c3ccccc3)cc2)cc1	-14	nt	-2	nt
O=C1CCC(C(=O)Nc2ccccc2N2CCOCC2)=NN1	-3	67*	1	-2
Cc1ccc(/C=C2\Oc3c(ccc(O)c3CN3CCN(C)CC3)C2=O)cc1	-3	-36	2	26
CN1CCN(C2=CC3=CC(=C(C#N)C#N)CCC3CC2)CC1 (stereo not drawn)	nt	-172	nt	241*
Cc1cccc(C(=O)Nc2nnc(-c3ccco3)o2)c1	0	13	6	-2
CCNC(=O)C1(C)CCN(C(=O)c2ccc3c(c2)CCO3)C1 (stereo not drawn)	0	nt	-10	nt
CC1C/C(=C/c2ccncc2)C(=O)/C(=C/c2ccncc2)C1 (stereo not drawn)	4	18	-1	-2
COC(=O)c1sc(-c2ccc(C(C)(C)C)cc2)cc1NC(=O)CSCC(=O)O	0	54*	-5	1
CCOC(=O)C1=C(CCc2ccccc2)NC(=O)NC1c1cccc([N+](=O)[O-])c1 (stereo not drawn)	0	58*	2	1
O=C(c1ccc([N+](=O)[O-])cc1)N(Cc1ccccc1)Cc1ccccc1	-2	68*	1	5
Cn1c(SCC(=O)N2CCc3ccccc32)nc2cccnc21	-1	3	-4	0
CCNC(=O)N(C)c1c(CC)nc2ccc(C(=O)N3CCN(C(=O)c4ccco4)CC3)cn12	-4	nt	4	nt
O=C(O)c1ccc(Nc2nc(-c3cc4ccccc4oc3=O)cs2)cc1O	-8	-44	0	61*
Clc1ccc(-c2nnc(NCc3ccccc3)c3ccccc23)cc1	1	52*	-3	-2
O=S1(=O)c2ccc(Br)cc2OC[C@@H](Cc2ccccc2)N1Cc1cn(Cc2ccc(Cl)cc2)nn1	2	nt	-1	nt
Cc1cccc(-c2cccc3c4c([nH]c23)[C@@H]2C[C@H](N(C)C(=S)Nc3ccc(C#N)cc3)[C@H]([C@H](C)O)CN2CC4)c1	-2	nt	-8	nt
COC(=O)C1=C(C)N(Cc2ccccc2C(F)(F)F)C(=NCc2ccccc2)NC1c1cccc(F)c1 (stereo not drawn)	-1	nt	2	nt
COc1cc(O)c(C(CC(=O)N2CC(C)OC(C)C2)c2ccc3c(c2)OCO3)c(OC)c1 (stereo not drawn)	3	nt	3	nt
CCn1cc(S(=O)(=O)NCCc2ccc(OC)c(OC)c2)cn1	-2	5	-1	1
CCN(C(=O)CSc1cc(C)c2ccc(OC)cc2n1)C1CCS(=O)(=O)C1 (stereo not drawn)	-6	98*	-4	0
N=c1c2c(ccn1Cc1ccccc1)Oc1ccc3ccccc3c1C2c1ccccc1 (stereo not drawn)	0	nt	3	nt
C[C@@H]1OC(C2CCCCC2)N(C)[C@H]2C[C@H]3c4cc(N5CCOCC5)ccc4CCN3C[C@@H]12 (stereo partly drawn)	-9	nt	-5	nt
CC(=O)N1CCc2cc(S(=O)(=O)NCCC(=O)NCc3ccc(Cl)cc3)ccc21	7	nt	-2	nt
CNc1nc2[nH]c(=O)c3c(c2s1)OC(N)=C(C#N)C3c1cccc(F)c1 (stereo not drawn)	3	-157	-5	103*
SMILES	Tn6 DDE FP	CRFR2-BP antag	DDE Tn7 FP inh	CRFR2-BP ag
Cc1cc(N2CCOCC2)nc(NCc2ccccc2)n1	2	15	-4	122*
COc1ccc(CCC[C@H](CCC(=O)N(c2ccccc2)c2ccccc2)CCc2ccccc2)cc1	-8	nt	5	nt
CCc1ccc(S(=O)(=O)NCC2(N3CCOCC3)CCCCC2)cc1	2	-22	10	54*
Cn1c(=O)c(Nc2ccc(Cl)cc2)c2c3c(cccc31)C(=O)c1ccccc1-2	4	-241	36*	111*
Cc1cc(C)cc(-n2c(C)cc(C(=S)N3CCOCC3)c2C)c1	-1	57*	2	-2
O=C(NCCc1csc(-c2ccccc2)n1)c1c(F)cccc1F	6	-14	2	-5
Cn1c(=O)c2[nH]c(-c3ccccc3Cl)c(O)c2n(C)c1=O	5	-14	12	55*
CCCCC(=O)N(CCC)CCC	-3	-7	1	0
COc1cccc(C(=O)NCCSc2ccc(F)cc2)c1	1	2	-2	0
CO[C@H]([C@H](C)/C=C/N(C)C=O)[C@@H](C)C(=O)CC[C@H](C)[C@H](O)[C@H](C)[C@H]1OC(=O)/C=C/C(C)=C/C[C@H](O)C[C@@H]2C=CC[C@@H](C[C@H](OC)[C@@]3(CO3)[C@@H](OC)C[C@@H](OC)[C@@H]1C)O2	-3	nt	0	nt
O=C(O)C(C=C(Cl)Cl)N1CCOCC1 (stereo not drawn)	0	1	-1	-2
Cc1ccc(C(=O)CSC2=C(C#N)C(c3ccco3)CC(=O)N2)c(C)c1 (stereo not drawn)	7	-58	-2	57*
CNC(=S)N/N=C/c1c(C(=O)OC)cnn1-c1ccc(Cl)cc1	5	nt	3	nt
COC(=O)C1=C(NC(=O)c2ccccc2C)CCS1	5	2	4	5
S=c1[nH]c2ccccc2n2c(=S)[nH]nc12	3	55*	2	6
CC(C)C(NC(=O)[C@H](Cc1ccc(O)cc1)NC(=O)OC(C)(C)C)P(=O)(O)OC(Cc1ccccc1)C(=O)O (stereo partly drawn)	-10	nt	5	nt
COc1cccc(C(=O)Nc2ccccc2F)c1	0	26	-5	-1
COc1cc(/C=C2\CCC(C3CCCC3)C2=O)ccc1OC(C)C (stereo not drawn)	5	8	0	0
Cc1ccc(C)c(N2CCN(S(=O)(=O)c3ccc4c(c3)C(C)(C)C(=O)N4C)CC2)c1	-7	127*	9	-2
O=C(NCCCN1CCc2ccccc2C1)Nc1ccc(Br)cc1	11	-35	-1	10
CCOC(=O)/C=c1/s/c(=C/c2ccc3cc(OC)ccc3c2)c(=O)n1CC(=O)NCc1ccc2c(c1)OCO2	-4	-11	2	64*
FC(F)(F)c1cnc(NNC(=S)Nc2ccc(Cl)cc2)c(Cl)c1	-34	39	1	52*
Cc1ccc(Cn2c(SCC(=O)NCC3CCCO3)nc3ccsc3c2=O)cc1 (stereo not drawn)	-1	54*	3	2
CC(=O)Nc1ccc2c(c1)Cc1cc(N3C(=O)C=CC3=O)ccc1-2	-1	-40	-3	51*
Cc1cc(NC(=O)COC(=O)c2ccc(C)c(C)c2)no1	2	-16	6	0
CCCCCN(C(=O)COC(=O)CSc1ccc([N+](=O)[O-])cc1)c1c(N)n(CCCC)c(=O)[nH]c1=O	4	-10	-7	2
C=CCN1C(=O)/C(=C\C=C2\N(C)c3ccccc3C2(C)C)SC1=S	5	-68	-1	104*
O=C1CC(c2ccc(Cl)cc2)SC(N(c2ccccc2)c2ccccc2)=N1 (stereo not drawn)	4	114*	2	0

Compound activity (PubChem)
